Active and inactive are the calls of the source. The calls are words filed in the database; no cut-off is given here.
system: Ambystoma mexicanum; test: Inhibition of Ambystoma mexicanum tail regeneration at 10 uM; format: functional
Summary of the method: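 Stage 42 Ambystoma mexicanum embryos were manually hatched and anesthetized with benzocaine, then given 2 mm tail amputations. They were reared at 18–19 °C in artificial pond water containing test agent in DMSO (0.1% final DMSO), with solutions changed at 3 and 5 dpa. Regeneration was imaged at 0, 3, 5 and 7 dpa, ending at 7 dpa. DMSO vehicle was the negative control and geldanamycin the positive control.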

| Structure (SMILES) | tail regeneration inhibition (active/not active) |
| --- | --- |
| CO[C@H]1[C@H](O[C@@H]2c3c(cc4c(c3O)C(=O)c3c(O)cccc3C4=O)C(=O)[C@@](C)(O)[C@H]2OC)O[C@@H](C)[C@H](O)[C@H]1O | inactive |
| COc1cccc2c1C(=O)c1c(O)c3c(c(O)c1C2=O)C[C@@](O)(C(C)=O)C[C@@H]3O[C@H]1C[C@H](N)[C@H](O)[C@H](C)O1 | inactive |
| CC(=O)[C@]1(O)Cc2c(O)c3c(c(O)c2[C@@H](O[C@H]2C[C@H](N)[C@H](O)[C@H](C)O2)C1)C(=O)c1c(O)cccc1C3=O | inactive |
| COc1cc(O)c2c(c1)C(=O)c1cc3c(c(O)c1C2=O)[C@@H](O[C@@H]1O[C@@H](C)[C@H](OC)[C@@H](O)[C@H]1OC)[C@H](OC)[C@](C)(O)C3=O | Active |
| COc1cccc2c1C(=O)c1c(cc3c(c1O)[C@@H](O[C@@H]1O[C@@H](C)[C@H](O)[C@@H](O)[C@H]1OC)[C@H](OC)[C@](C)(O)C3=O)C2=O | inactive |

From ChEMBL document CHEMBL5335826, “Biochemical and Structural Studies of the Carminomycin 4-O-Methyltransferase DnrK” (J Nat Prod, 2024)
